Results from different studies.
HLA class I histocompatibility antigen, B alpha chain: HLA class I histocompatibility antigen, B alpha chain (Homo sapiens, UniProt P01889)
HTR2C: 5-hydroxytryptamine receptor 2C (HTR2C, Homo sapiens, UniProt P28335)
HTR2B: 5-hydroxytryptamine receptor 2B (HTR2B, Homo sapiens, UniProt P41595)

Compound	target	observed	action	method	pH	endpoint	result
CC(C)C[C@H](NC(=O)[C@H](CCC(N)=O)NC(=O)[C@H](CCCNC(=N)N)NC(=O)[C@H](CO)NC(=O)[C@H](Cc1ccc(O)cc1)NC(=O)[C@H](CC(C)C)NC(=O)[C@@H](N)CCCNC(=N)N)C(=O)N[C@@H](Cc1c[nH]cn1)C(=O)N[C@@H](Cc1ccccc1)C(=O)O	HLA class I histocompatibility antigen, B alpha chain	cell-free assay				IC50	7.67 µM
O=[N+]([O-])c1ccc(O)c([N+](=O)[O-])c1	Casein kinase I isoform delta (CSNK1D, Homo sapiens, UniProt P48730)	binding		SPR		Kd	> 50 µM
O=C1Nc2ccc3ncsc3c2/C1=C/c1cnc[nH]1	Serine/threonine-protein kinase Nek6 (NEK6, Homo sapiens, UniProt Q9HC98)	enzyme activity	inhibitor			IC50	27.5 µM
COc1cc(CCNC2CCCc3cccc(O)c32)c(OC)cc1C#N (centres unmarked)	HTR2C	G protein activation	agonist	BRET		EC50	5.9 µM
COc1cc2c(cc1OC)CN(CCc1ccc(NC(=O)c3cccc4c(=O)c5cccc(OC)c5[nH]c34)cc1)CC2	HTR2B	cell-free assay				Ki	0.222 µM
CC[C@H](C)[C@H](NC(=O)[C@@H]1CCCN1C(=O)[C@H](CCC(=O)O)NC(=O)[C@H](CC(C)C)NC(=O)[C@@H](N)C(C)C)C(=O)N[C@@H](CC(C)C)C(=O)N[C@@H](Cc1c[nH]cn1)C(=O)N[C@@H](CO)C(=O)N[C@H](C(=O)O)[C@@H](C)OP(=O)(O)O	Serine/threonine-protein kinase PLK1, polo-box (PLK1, Homo sapiens, UniProt P53350)	binding		MST	pH 8	Kd	0.0137 µM
CC[C@H](C)[C@H](NC(=O)[C@@H]1CCCN1C(=O)[C@H](Cc1c[nH]cn1)NC(=O)[C@H](CCCCN)NC(=O)[C@H](Cc1ccccc1)NC(=O)[C@H](CC(C)C)NC(=O)[C@@H](N)CCCCN)C(=O)N[C@@H](CCC(N)=O)C(=O)N[C@@H](CC(C)C)C(=O)O	HLA class I histocompatibility antigen, B alpha chain	cell-free assay				IC50	7.48 µM
COc1cc(C(F)(F)F)c(OC)cc1C1CCCNC1 (centres unmarked)	HTR2B	G protein activation	agonist	BRET		EC50	0.12 µM
CC(C)C[C@H](NC(=O)[C@@H]1CCCN1C(=O)[C@H](Cc1c[nH]c2ccccc12)NC(=O)[C@H](CC(=O)O)NC(=O)[C@H](Cc1ccc(O)cc1)NC(=O)[C@@H](NC(=O)[C@@H](N)Cc1ccc(O)cc1)C(C)C)C(=O)N[C@H](C(=O)N[C@@H](Cc1ccccc1)C(=O)O)[C@@H](C)O	HLA class I histocompatibility antigen, B alpha chain	cell-free assay				IC50	24.2 µM
COc1cc(CCNC(CO)c2ccccc2)c(OC)cc1C#N (centres unmarked)	HTR2C	G protein activation	agonist	BRET		EC50	2.9 µM
c1cncc([C@@H]2CCCN2)c1	Neuronal acetylcholine receptor; alpha3/beta4 (Rattus norvegicus, UniProt P04757+P12392)	cell-free assay		radioligand		Ki	1.3 µM
CC[C@H](C)[C@H](NC(=O)[C@@H](N)CCSC)C(=O)N[C@@H](Cc1ccccc1)C(=O)N[C@@H](CC(=O)O)C(=O)N[C@@H](CCCCN)C(=O)N1CCC[C@H]1C(=O)N[C@H](C(=O)N[C@@H](Cc1ccc(O)cc1)C(=O)N[C@@H](Cc1ccccc1)C(=O)O)C(C)C	HLA class I histocompatibility antigen, B alpha chain	cell-free assay				IC50	36 µM
COc1cc2c(cc1OC)-c1c(OC)c(OC)cc3c1[C@H](C2)N(C)CC3 (racemic)	HTR2B	ligand displacement		radioligand		Ki	0.613 µM
CC[C@H](C)[C@H](NC(=O)[C@H](Cc1ccccc1)NC(=O)[C@@H]1CCCN1C(=O)CNC(=O)[C@H](Cc1ccc(O)cc1)NC(=O)[C@H](CCSC)NC(=O)[C@@H](N)CCCNC(=N)N)C(=O)N[C@@H](Cc1c[nH]cn1)C(=O)N[C@@H](Cc1ccccc1)C(=O)O	HLA class I histocompatibility antigen, B alpha chain	cell-free assay				IC50	31.4 µM
COc1cc2c3c(c1OC)-c1c(OC)ccc(Cl)c1CC3N(C)CC2 (racemic)	HTR2C	cell-free assay		radioligand		Ki	0.792 µM
COc1cc(CCNC(c2ccccc2O)C2CC2)c(OC)cc1C#N (centres unmarked)	HTR2C	calcium signal	agonist			EC50	> 10 µM
Nc1ncnc2c1ncn2[C@@H]1O[C@H](C[C@@H](N)CC[C@H](N)C(=O)O)[C@@H](O)[C@H]1O	mRNA cap guanine-N(7) methyltransferase (RNMT, Homo sapiens, UniProt O43148)	enzyme activity	inhibitor			IC50	9.02 µM
